Test results: ChEMBL document CHEMBL1275544, “Effect of therapeutic chemical agents in vitro and on experimental meningoencephalitis due to Naegleria fowleri” (Antimicrob Agents Chemother, 2008)
Values after ≈ are worked out from the molar mass of the structure shown. Active and inactive are the calls of the source. The rule behind the calls is not given here.

Columns and labels:
Mus musculus [1] = assay: Blood urea nitrogen level in BALB/c mouse serum at 20 mg/kg, ip; format: ADME, organism-based; parameters: dose 20 mg/kg, route intraperitoneal; conditions: in vivo
Procedure, shortened: (§1)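 Renal toxicity check: BALB/c mice given drug i.p. at 5, 10, 20 or 50 mg/kg (saline vehicle), or saline as negative control. Blood collected once daily for 3 days. Serum blood urea nitrogen measured on a clinical chemical analyzer.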

Naegleria fowleri [2] = assay: Antiparasitic activity against Naegleria fowleri ATCC 30215 trophozoites after 6 days; format: functional; conditions: ATCC 30215, 144 h, read-out: MIC100
Naegleria fowleri [3] = assay: Antiparasitic activity against Naegleria fowleri ATCC 30215 trophozoites after 2 days; format: functional; conditions: ATCC 30215, 48 h, read-out: MIC100
[4] = Hepatotoxicity in BALB/c mouse hepatocytes assessed as change in cell morphology at 20 mg/kg, ip by histopathological analysis; format: toxicity, organism-based, Hepatocyte; parameters: dose 20 mg/kg, route intraperitoneal
Procedure, shortened: (§2)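 Toxicity histology: BALB/c mice dosed i.p. at 20 mg/kg in saline. Liver and kidney fixed in 10% neutral buffered formalin, paraffin-embedded, H&E-stained, and complete cross-sections examined by light microscopy (×100, ×400) for hepatocyte and renal cortical tubule size and shape.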

Naegleria fowleri [5] = assay: Antiparasitic activity against Naegleria fowleri ATCC 30215 trophozoites infected in BALB/c mouse brain by histopathology analysis; format: functional, organism-based; conditions: ATCC30215
Procedure, shortened: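 Female BALB/c mice, 7 weeks old, infected intranasally under secobarbital with 10^4 trophozoites grown 3 days in Nelson's medium at 37°C. Drugs given i.p. in saline on days 3, 7, 11. Brains of dead mice or mice surviving 1 month fixed in 10% neutral buffered formalin, paraffin-embedded, H&E-stained and examined by light microscopy. 20 mice/group.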

Naegleria fowleri [6] = assay: Antiparasitic activity against Naegleria fowleri ATCC 30215 trophozoites at 100 ug/ml on day 4 by LDH release assay; format: functional
Procedure, shortened: (§3)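 Supernatant sampled on days 2, 4, 6, mixed with CytoTox96 reagent for 30 min at room temperature, stopped, A490 read. Cytotoxicity % = (sample − spontaneous)/(maximum − spontaneous) ×100. Means ± SE of three experiments in triplicate.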

Naegleria fowleri [7] = assay: Antiparasitic activity against Naegleria fowleri ATCC 30215 trophozoites at 25 ug/ml on day 6 by LDH release assay; format: functional; procedure, shortened: as §3
Mus musculus [8] = assay: Renal toxicity in BALB/c mouse assessed as change in renal cortical tubule morphology at 20 mg/kg, ip by histopathological analysis; format: organism-based; parameters: dose 20 mg/kg, route intraperitoneal; conditions: in vivo; procedure, shortened: as §2
Mus musculus [9] = assay: Renal toxicity in BALB/c mouse assessed as necrosis in kidney cortex at 20 mg/kg, ip by histopathological analysis; format: organism-based; parameters: dose 20 mg/kg, route intraperitoneal; conditions: in vivo
Naegleria fowleri [10] = assay: Antiparasitic activity against Naegleria fowleri ATCC 30215 trophozoites infected in BALB/c mouse assessed as mouse survival at 20 mg/kg, ip administered on days 3 and 7 postinfection; format: functional, ATCC30215; conditions: route intraperitoneal
Procedure, shortened: (§4)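 Female BALB/c mice, 7 weeks old, were infected intranasally under secobarbital anaesthesia with 10^4 trophozoites grown 3 days in Nelson's medium at 37°C. Drug was dissolved in saline and given as 100 µl intraperitoneally, starting day 3; controls received saline; 20 mice per group. Deaths were recorded daily for 1 month and mean time to death computed per group. Cause of death was confirmed by brain-tissue culture.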

Naegleria fowleri [11] = assay: Antiparasitic activity against Naegleria fowleri ATCC 30215 trophozoites infected in BALB/c mouse assessed as mean time to death at 20 mg/kg, ip administered on days 3, 7 and 11 postinfection; format: functional, ATCC30215; conditions: route intraperitoneal; procedure, shortened: as §4
Mus musculus [12] = assay: Renal toxicity in BALB/c mouse assessed as degeneration of renal tubules at 20 mg/kg, ip by histopathological analysis; format: organism-based; parameters: dose 20 mg/kg, route intraperitoneal; conditions: in vivo
Naegleria fowleri [13] = assay: Antiparasitic activity against Naegleria fowleri ATCC 30215 trophozoites after 4 days; format: functional; conditions: ATCC 30215, 96 h, read-out: MIC100
Mus musculus [14] = assay: Blood urea nitrogen level in BALB/c mouse serum at 50 mg/kg, ip; format: ADME, organism-based; parameters: dose 50 mg/kg, route intraperitoneal; conditions: in vivo; procedure, shortened: as §1
Naegleria fowleri [15] = assay: Antiparasitic activity against Naegleria fowleri ATCC 30215 trophozoites infected in BALB/c mouse assessed as mouse survival at 20 mg/kg, ip administered on days 3, 7 and 11 postinfection; format: functional, ATCC30215; conditions: route intraperitoneal; procedure, shortened: as §4
Mus musculus [16] = assay: Blood urea nitrogen level in BALB/c mouse serum at 10 mg/kg, ip; format: ADME, organism-based; parameters: dose 10 mg/kg, route intraperitoneal; conditions: in vivo; procedure, shortened: as §1
Mus musculus [17] = assay: Blood urea nitrogen level in BALB/c mouse serum at 5 mg/kg, ip; format: ADME, organism-based; parameters: dose 5 mg/kg, route intraperitoneal; conditions: in vivo; procedure, shortened: as §1
Naegleria fowleri [18] = assay: Antiparasitic activity against Naegleria fowleri ATCC 30215 trophozoites infected in BALB/c mouse assessed as mouse survival at 10 mg/kg, ip administered on days 3, 7 and 11 postinfection; format: functional, ATCC30215; conditions: route intraperitoneal; procedure, shortened: as §4
Naegleria fowleri [19] = assay: Antiparasitic activity against Naegleria fowleri ATCC 30215 trophozoites at >1.56 ug/ml on day 4 by LDH release assay; format: functional; procedure, shortened: as §3
Naegleria fowleri [20] = assay: Antiparasitic activity against Naegleria fowleri ATCC 30215 trophozoites infected in BALB/c mouse assessed as mean time to death at 10 mg/kg, ip administered on days 3, 7 and 11 postinfection; format: functional, ATCC30215; conditions: route intraperitoneal; procedure, shortened: as §4
Naegleria fowleri [21] = assay: Antiparasitic activity against Naegleria fowleri ATCC 30215 trophozoites assessed as inhibition of amoeba proliferation at 0.39 ug/ml on day 2; format: functional; conditions: ATCC 30215, 48 h
Procedure, shortened: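 Viable amoebae counted by hemacytometer with trypan blue on day 2, with light-microscope morphology. Triplicate wells, at least three repeats.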

Naegleria fowleri [22] = assay: Antiparasitic activity against Naegleria fowleri ATCC 30215 trophozoites at 12.5 ug/ml on day 2 by LDH release assay; format: functional; procedure, shortened: as §3
Naegleria fowleri [23] = assay: Antiparasitic activity against Naegleria fowleri ATCC 30215 trophozoites at 100 ug/ml on day 2 by LDH release assay; format: functional; procedure, shortened: as §3
Naegleria fowleri [24] = assay: Antiparasitic activity against Naegleria fowleri ATCC 30215 trophozoites at 25 ug/ml on day 2 by LDH release assay; format: functional; procedure, shortened: as §3
Naegleria fowleri [25] = assay: Antiparasitic activity against Naegleria fowleri ATCC 30215 trophozoites at 1.56 ug/ml on day 2 by LDH release assay; format: functional; procedure, shortened: as §3
Naegleria fowleri [26] = assay: Antiparasitic activity against Naegleria fowleri ATCC 30215 trophozoites at 3.125 ug/ml on day 2 by LDH release assay; format: functional; procedure, shortened: as §3
Naegleria fowleri [27] = assay: Antiparasitic activity against Naegleria fowleri ATCC 30215 trophozoites at 50 ug/ml on day 2 by LDH release assay; format: functional; procedure, shortened: as §3
Naegleria fowleri [28] = assay: Antiparasitic activity against Naegleria fowleri ATCC 30215 trophozoites at 50 ug/ml on day 6 by LDH release assay; format: functional; procedure, shortened: as §3
Naegleria fowleri [29] = assay: Antiparasitic activity against Naegleria fowleri ATCC 30215 trophozoites at 6.25 ug/ml on day 2 by LDH release assay; format: functional; procedure, shortened: as §3

SMILES	Activity (Mus musculus [1]) [mg/dL]	MIC (Naegleria fowleri [2]) [µg/mL]	MIC (Naegleria fowleri [3]) [µg/mL]	Activity (Naegleria fowleri [7]) [%]	Activity (Naegleria fowleri [10]) [%]	MIC (Naegleria fowleri [13]) [µg/mL]	Activity (Mus musculus [14]) [mg/dL]	Activity (Naegleria fowleri [15]) [%]	Activity (Mus musculus [16]) [mg/dL]	other results
CN(C)CCCN1c2ccccc2Sc2ccc(Cl)cc21 [CHLORPROMAZINE]	38.4	12.5 (≈ 39.2 µM)	12.5 (≈ 39.2 µM)	64.4	35	12.5 (≈ 39.2 µM)	57.5	75	36.3	Activity [4]: Non-toxic; Activity (Naegleria fowleri [5]): Active; Activity (Naegleria fowleri [6]): 69.1%; Activity (Mus musculus [8]): Non-toxic; Activity (Mus musculus [9]): Non-toxic; Time (Naegleria fowleri [11]): 17.2 days; Activity (Mus musculus [12]): Non-toxic
C[C@@H]1[C@H](O)[C@@H](C)/C=C/C=C/C=C/C=C/C=C/C=C/C=C/[C@H](O[C@@H]2O[C@H](C)[C@@H](O)[C@H](N)[C@@H]2O)C[C@@H]2O[C@](O)(C[C@@H](O)C[C@@H](O)[C@H](O)CC[C@@H](O)C[C@@H](O)CC(=O)O[C@H]1C)C[C@H](O)[C@H]2C(=O)O [AMPHOTERICIN B]	44.1	0.78 (≈ 0.844 µM)	0.78 (≈ 0.844 µM)	99.5	–	0.78 (≈ 0.844 µM)	–	–	38.6	Activity (Mus musculus [17]): 27.4 mg/dL; Activity (Naegleria fowleri [18]): 40%; Activity (Naegleria fowleri [19]): >50%; Time (Naegleria fowleri [20]): 17.3 days; inhibition at 0.39 µg/mL (Naegleria fowleri [21]): 100%
CCCCCCCCCCCCCCCCOP(=O)([O-])OCC[N+](C)(C)C [MILTEFOSINE]	34.6	25 (≈ 61.3 µM)	25 (≈ 61.3 µM)	–	20	25 (≈ 61.3 µM)	82.4	55	29.6	Activity (Naegleria fowleri [22]): <30%; Activity (Naegleria fowleri [23]): <30%; Activity (Naegleria fowleri [24]): <30%; Activity (Naegleria fowleri [25]): <30%; Activity (Naegleria fowleri [26]): <30%; Activity (Naegleria fowleri [27]): <30%; Activity (Naegleria fowleri [28]): 79.3%; Activity (Naegleria fowleri [29]): <30%
